Assay results published in ChEMBL document CHEMBL4000155, “Synthesis and Antileukemic Activities of Piperlongumine and HDAC Inhibitor Hybrids against Acute Myeloid Leukemia Cells” (J Med Chem, 2016).
pIC50: −log10 of the molar value. Activity calls are given as the source filed them. No cut-off for these calls is given here.

What was measured:
Homo sapiens = species on record: Homo sapiens; conditions: at 1 µM
U-937 [1] = assay: Induction of apoptosis in p53 null human U937 cells at 1 uM after 24 hrs by annexin V-FITC/PI staining based flow cytometry; format: functional
Summary of the method: (§1)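 Cells treated 24 h, single agents or SAHA+PL at 1:1 (each drug at the stated concentration). Annexin V-FITC/PI kit staining, then flow cytometry, reported as % Annexin V+ cells. Three independent experiments in triplicate, with data from one representative experiment. DMSO <0.1% vehicle control.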

U-937 [2] = assay: Induction of apoptosis in p53 null human U937 cells at 2 uM after 24 hrs by annexin V-FITC/PI staining based flow cytometry; format: functional
Summary of the method: (§2)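 Human U937 AML cells (p53 null) in RPMI 1640 with 10% FBS, 2 mM L-glutamine, penicillin/streptomycin, 37 °C, 5% CO2. Exposed 24 h to compound alone or with SAHA; vehicle DMSO < 0.1% v/v. Annexin V-FITC/PI staining and flow cytometry, reported as % Annexin V+ cells. Three independent experiments in triplicate; one representative shown. EC50 taken as concentration giving 50% Annexin V+ cells versus vehicle.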

[3] = Antiproliferative activity against human CMS cells after 72 hrs by MTT assay; format: functional, cell-based
Summary of the method: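 AML cell lines grown in RPMI 1640 with 10% FBS (20% for MOLM-13), 2 mM L-glutamine and penicillin/streptomycin at 37 °C, 5% CO2. Ara-C-resistant HL-60 and CMK sublines came from stepwise cytarabine selection and were kept in 600 nM or 300 nM cytarabine respectively. Cells were treated 72 h. MTT 0.05 mg/mL, 3 h at 37 °C, DMSO solubilization, absorbance at 570 nm. IC50 given ± SEM.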

U-937 [4] = assay: Induction of cell death in p53 null human U937 cells at 1 to 4 uM after 24 hrs by annexin V-FITC/PI staining based flow cytometry; format: functional
Summary of the method: as §2

U-937 [5] = assay: Induction of DNA damage in p53 null human U937 cells at 2 uM after 20 hrs by SYBR gold staining based alkaline comet assay; format: functional, cell-based
Summary of the method: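 U937 cells treated 20 h with SAHA and PL alone or combined (16 h for hybrids). Alkaline single-cell gel electrophoresis, SYBR Gold staining, microscopy. Median % DNA in tail from 4 replicate gels ± s.e.m.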

U-937 [6] = assay: Induction of apoptosis in p53 null human U937 cells at 2 uM preincubated with NAC for 3 hrs followed by compound addition measured after 24 hrs by annexin V-FITC/PI staining based flow cytometry; format: functional, cell-based
Summary of the method: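 U937 cells preincubated 3 h with 3 mM NAC or vehicle and washed with PBS to remove excess NAC. Then drug alone or with SAHA for 24 h. Apoptosis scored as % Annexin V+ by Annexin V-FITC/PI flow cytometry; vehicle DMSO < 0.1% v/v.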

MCF-10A = assay: Cytotoxicity against human MCF10A cells assessed as decrease in cell viability at 0.5 to 5 uM after 24 hrs by MTT assay; format: cell-based
Summary of the method: (§3)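 MCF-10A (DMEM/F12, 5% horse serum, hydrocortisone, cholera toxin, insulin, EGF) and U937 (RPMI 1640, 10% FBS) were exposed to 0.5–5 μM, alone or PL+SAHA 1:1, for 24 h. MTT 0.05 mg/mL, 3 h at 37 °C, DMSO solubilization, A570. Viability given as mean ± SD of four to six independent experiments. DMSO <0.1% vehicle control.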

U-937 [7] = assay: Cytotoxicity against p53 null human U937 cells assessed as decrease in cell viability at 0.5 to 5 uM after 24 hrs by MTT assay; format: functional, cell-based
Summary of the method: as §3

U-937 [8] = assay: Induction of apoptosis in p53 null human U937 cells at 0.25 to 2 uM after 24 hrs by annexin V-FITC/PI staining based flow cytometry; format: functional, cell-based
Summary of the method: as §1

[9] = Chemical stability of the compound in pH 7.4 phosphate buffer at 50 uM incubated up to 4 hrs in presence of GSH by HPLC analysis; format: physicochemical; conditions: pH 7.4, 4 h
Summary of the method: (§4)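 Compound at 50 μM incubated with or without 5 mM GSH in phosphate buffer pH 7.4 at 37 °C for up to 4 h. Mixtures analysed by HPLC with water/0.1% formic acid/10% methanol versus 0.1% formic acid in acetonitrile, 0.5 mL/min, 10–80% B gradient over 18 min.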

AML [10] = assay: Induction of apoptosis in patient derived AML cells assessed as PARP-1 cleavage at 0.25 to 2 uM after 24 hrs by Western blot analysis; format: functional, cell-based; conditions: Homo sapiens
Summary of the method: (§5)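 Primary AML patient cells, Ficoll-Hypaque purified and grown in RPMI 1640/20% FBS with ITS and 5637 supernatant. Exposed 24 h; whole-cell lysates prepared with protease/phosphatase inhibitors, run on SDS-PAGE, blotted to PVDF and probed for PARP and cleaved caspase-3.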

[11] = Chemical stability of the compound in pH 7.4 phosphate buffer at 50 uM incubated up to 4 hrs in absence of GSH by HPLC analysis; format: physicochemical; conditions: pH 7.4, 4 h
Summary of the method: as §4

AML [12] = assay: Induction of apoptosis in patient derived AML-91 cells after 24 hrs by annexin V-FITC/PI staining based flow cytometry; format: functional, cell-based; conditions: Homo sapiens
Summary of the method: (§6)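 Primary AML samples purified by Ficoll-Hypaque density centrifugation and cultured in RPMI 1640 with 20% FBS, ITS and 20% 5637 bladder cancer cell supernatant as a GM-CSF source. Treated 24 h, then Annexin V-FITC/PI flow cytometry as % Annexin V+. Single experiment in triplicate.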

U-937 [13] = assay: Induction of apoptosis in p53 null human U937 cells at 0.5 uM after 24 hrs by annexin V-FITC/PI staining based flow cytometry; format: functional
Summary of the method: as §1

AML [14] = assay: Induction of apoptosis in patient derived AML-92 cells after 24 hrs by annexin V-FITC/PI staining based flow cytometry; format: functional, cell-based; conditions: Homo sapiens
Summary of the method: as §6

U-937 [15] = assay: Induction of apoptosis in p53 null human U937 cells at 0.25 to 0.5 uM preincubated with NAC for 3 hrs followed by compound addition measured after 24 hrs by annexin V-FITC/PI staining based flow cytometry; format: functional, cell-based
Summary of the method: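 U937 cells preincubated 3 h with 3 mM NAC or vehicle, washed with PBS, then drug-treated 24 h. Annexin V-FITC/PI staining by flow cytometry, reported as % Annexin V+.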

AML [16] = assay: Induction of apoptosis in patient derived AML cells assessed as caspase 3 cleavage at 0.25 to 2 uM after 24 hrs by Western blot analysis; format: functional, cell-based; conditions: Homo sapiens
Summary of the method: as §5

U-937 [17] = assay: Induction of apoptosis in p53 null human U937 cells assessed as PARP-1 cleavage at 0.25 to 0.5 uM after 24 hrs by Western blot analysis; format: functional, cell-based
Summary of the method: (§7)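 U937 cells exposed for 24 h. Lysates with protease/phosphatase inhibitors were separated by SDS-PAGE, transferred to PVDF and probed for PARP and cleaved caspase-3, with β-actin as loading control.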

U-937 [18] = assay: Induction of apoptosis in p53 null human U937 cells at 0.25 uM after 24 hrs by annexin V-FITC/PI staining based flow cytometry; format: functional
Summary of the method: as §1

U-937 [19] = assay: Induction of apoptosis in p53 null human U937 cells assessed as caspase 3 cleavage at 0.25 to 0.5 uM after 24 hrs by Western blot analysis; format: functional, cell-based
Summary of the method: as §7

Compound | inhibition (Homo sapiens) | Activity (U-937 [2]) | Activity (MCF-10A) | Activity (U-937 [7]) | Activity (U-937 [8]) | further results
COC(=O)CCCCCCOc1c(OC)cc(/C=C/C(=O)N2CCC=C(Cl)C2=O)cc1OC | inactive | – | – | – | – | Activity (U-937 [1]): 29.7%
O=C(CCCCCCC(=O)Nc1ccccc1)NO [VORINOSTAT] | – | 25% | Non-Toxic | – | – | pIC50 [3]: 5.99; Activity (U-937 [4]): Active; Activity (U-937 [5]): inactive; Activity (U-937 [6]): inactive
COc1cc(C(=O)N2CCC=CC2=O)cc(OC)c1OCCCCCCC(=O)NO | Active | 40% | Non-Toxic | Active | – | –
COc1cc(/C=C/C(=O)N2CCCCC2=O)cc(OC)c1OCCCCCCC(=O)NO | Active | – | – | – | inactive | –
COC(=O)CCCCCCOc1c(OC)cc(/C=C/C(=O)N2CCC=CC2=O)cc1OC | inactive | – | – | – | inactive | –
COc1cc(/C=C/C(=O)N2CCC(C)=CC2=O)cc(OC)c1OCCCCCCC(=O)NO | Active | – | – | – | inactive | –
COc1cc(C(=O)N2CCC=C(Cl)C2=O)cc(OC)c1OCCCCCCC(=O)NO | Active | 40% | Non-Toxic | Active | – | Stability [9]: Unstable
COc1cc(/C=C/C(=O)N2CCC=C(Cl)C2=O)cc(OC)c1OCCCCCCC(=O)NO | Active | 100% | Toxic | Active | – | Activity (AML [10]): Active; Stability [9]: Unstable; Stability [11]: Stable; Activity (AML [12]): Dose-dependent effect; Activity (U-937 [1]): 88%; Activity (U-937 [13]): 49.2%; Activity (AML [14]): Dose-dependent effect; Activity (U-937 [15]): inactive; Activity (AML [16]): Active; Activity (U-937 [17]): Active; Activity (U-937 [18]): 29.9%; Activity (U-937 [19]): Active
